For two compounds, Ki and Mechanism of inhibition results are on record in PMC3206322 (ACS chemical neuroscience, 2011).

Format in all cases: cell-based
Test [1] deals with T1, GluA2Qflip AMPA receptor (Homo sapiens, UniProt P42262). As to the kind of experiment: Laser-pulse photolysis rate measurement of channel opening. To be noted: for Mechanism of inhibition: inhibited both kop and kcl. The method in brief: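 Transfected HEK-293S cells expressing GluA2Qflip were whole-cell clamped at −60 mV, pH 7.4, 22 °C. After 6 s preincubation with inhibitor, caged glutamate was photolysed by a 355 nm laser pulse of 200–800 μJ, with released glutamate calibrated against free glutamate in the same cell. The kcl term was taken from kobs at 100 μM glutamate over a range of inhibitor concentrations (eq 4), and kop at 350 μM (eq 5).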
T1 sequence (P42262 25-883 isoform P42262-2 limits assumed): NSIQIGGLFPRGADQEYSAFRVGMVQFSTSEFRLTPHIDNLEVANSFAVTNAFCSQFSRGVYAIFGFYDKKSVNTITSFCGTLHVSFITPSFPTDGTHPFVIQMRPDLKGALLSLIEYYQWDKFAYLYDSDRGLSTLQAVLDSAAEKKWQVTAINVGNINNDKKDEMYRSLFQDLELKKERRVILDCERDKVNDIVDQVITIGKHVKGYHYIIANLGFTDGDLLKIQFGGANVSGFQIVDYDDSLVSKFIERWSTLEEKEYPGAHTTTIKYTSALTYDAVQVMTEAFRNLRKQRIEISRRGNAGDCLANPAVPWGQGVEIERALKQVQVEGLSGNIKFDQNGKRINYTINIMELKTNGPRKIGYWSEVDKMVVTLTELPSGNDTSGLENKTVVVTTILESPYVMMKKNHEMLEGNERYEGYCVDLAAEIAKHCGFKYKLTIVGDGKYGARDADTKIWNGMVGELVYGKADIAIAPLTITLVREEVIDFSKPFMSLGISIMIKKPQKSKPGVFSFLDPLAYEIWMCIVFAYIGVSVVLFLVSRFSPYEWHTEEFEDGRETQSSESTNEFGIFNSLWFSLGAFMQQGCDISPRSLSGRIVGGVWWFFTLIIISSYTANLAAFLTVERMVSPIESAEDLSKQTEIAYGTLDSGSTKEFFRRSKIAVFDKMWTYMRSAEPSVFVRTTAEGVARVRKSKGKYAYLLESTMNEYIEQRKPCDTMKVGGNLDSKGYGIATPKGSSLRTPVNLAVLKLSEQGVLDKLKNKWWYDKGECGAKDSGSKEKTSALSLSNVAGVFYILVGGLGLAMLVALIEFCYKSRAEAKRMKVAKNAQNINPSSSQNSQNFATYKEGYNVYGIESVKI

The target of test [2] is T1, GluA2Qflip AMPA receptor. As to the kind of experiment: Laser-pulse photolysis amplitude measurement of whole-cell current. In outline: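 HEK-293S cells in DMEM/10% FBS at 37 °C, 5% CO2, were transiently transfected with GluA2Qflip by calcium phosphate, with GFP and large T-antigen plasmids, and used at 48 h. Whole-cell recording at −60 mV, pH 7.4, 22 °C in HEPES/NaCl buffer. Caged glutamate was photolysed by a 355 nm pulse after 6 s inhibitor preincubation. The A/AI ratio versus inhibitor concentration was fitted by eq 6.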

Test [3] addresses T1, GluA2Qflip AMPA receptor. As to the kind of experiment: Solution-flow amplitude measurement of whole-cell current. To be noted: Ki (closed-channel), solution-flow technique, GluA2Qflip in HEK-293 cells; 100 μM glutamate; amplitude A/AI, eq 6.
Setting [4] is: Ki (100 μM glu), amplitude measurement, laser-pulse photolysis, GluA2Qflip in HEK-293 cells, 100 μM glutamate, closed-channel state.

As a reminder, the Ki is a measure of affinity in units of concentration, obtained from inhibition or displacement. Higher therefore signals a looser hold on the target.

Values joined by “and” are separate entries in the source; they are usually repeats but may differ in a detail not shown here. Equal values may be shown once.

Turning to `Nc1ccc(C2=NNC(=O)Cc3cc4c(cc32)OCO4)cc1` [BDZ-2, 1-(4-aminophenyl)-3,5-dihydro-7,8-methylenedioxy-4H-2,3-benzodiazepin-4-one], the Ki was 48 µM and 194 µM in test [1]; 23 to 25 µM in test [2]; 25 ± 1 µM in test [2] (setting [4]); 25 ± 1 µM in test [3]. Moreover, the Mechanism of inhibition entry in test [1] is “noncompetitive”.

Take `CC1=NN=C(c2ccc(N)cc2)c2cc3c(cc2C1)OCO3` [GYKI 52466, 1-(4-aminophenyl)-4-methyl-7,8-methylenedioxy-5H-2,3-benzodiazepine]: the Ki in test [1] is 61 µM and 128 µM; in test [2] it was 14 to 16 µM; in test [2] (setting [4]), 15 ± 1 µM; in test [3], 14 ± 1 µM. For the same compound, in test [1], the Mechanism of inhibition result was “noncompetitive”.
